Results: PubChem BioAssay
Active and inactive are the calls of the source.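 The calls were made as follows, unless noted: active = visually confirmed hit in the image check and inhibition above 20%; inconclusive = visually confirmed hit but inhibition not above 20%; inactive = no visual hit in the image check.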

Columns and labels:
[1] = inhibitors of TNFa-induced NFkB p65 translocation, primary screen, imaging, HUVEC, MLSMR starter and 10KST1 sets (AID 438;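 active = inhibition above 20% together with a positive visual image hit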;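 also: compound added about 3h40 before a 20 min TNFalpha stimulation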;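 as to inhibition: signal is the nuclear over cytoplasmic p65 intensity ratio per well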); settings: HUVEC TNFa-induced p65 nuclear translocation; cell count: measured here: nuclei count (cytotoxicity indicator), at 2.08 µM; inhibition: at 2 µM, stronger effect = higher value, 0% TNFa-plus-vehicle, 100% no-TNFa wells
[2] = inhibitors of mutant huntingtin aggregation, primary screen, imaging, exon1htt(103Q)mCFP cells, high-content imaging (AID 483;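 active = visual image review flags a hit and inhibition of aggregation exceeds 20%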;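 also: compound exposure lasted 3 days before fixation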;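 as to nuclei count: percent of the per-plate median nuclei count of sample wells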); settings: exon1htt(103Q)mCFP cell line, aggregate imaging, at 2 µM; inhibition of aggregation: stronger effect = higher value; nuclei count: measured here: cell count, toxicity
[3] = inhibitors of E-selectin induction by TNFa, primary screen, imaging, HUVEC, immunofluorescence, MLSMR starter and 10KST1 sets (AID 487); settings: HUVEC TNFalpha-induced E-selectin immunofluorescence imaging, at 2 µM; inhibition: stronger effect = higher value; nuclei count: measured here: cell number, toxicity;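 as to inhibition: signal is fraction of cell area covered by stained E-selectin grains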;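 as to nuclei count: 100% = median nuclei count of all wells on the same plate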
[4] = target: Voltage-gated potassium channel subunit beta-2 (Rattus norvegicus) (UniProt P62483); assay: KvBeta enzyme negative modulators, primary screen, biochemical, NADPH fluorescence (AID 622;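 active = fluorescence slope higher than the sample average by over 3 SD, cut at about -0.22 in these data, passing the limit was not always enough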;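 also: slope of raw intensity against log time taken from 70 to 1610 s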); settings: recombinant KvBeta, 4-cyanobenzaldehyde reduction, at 10 µM, stronger effect = higher value
[5] = target: Voltage-gated potassium channel subunit beta-2 (Rattus norvegicus) (UniProt P62483); assay: KvBeta positive modulators, primary screen, biochemical, NADPH fluorescence (AID 623;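 active = NADPH fluorescence slope more negative than the mean of all samples by about 3 SD, 99.7% confidence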;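 also: fluorescence intensity change per second fitted from 20 to 320 s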); settings: Recombinant KvBeta, NADPH fluorescence decrease slope, 10 min; at 10 µM; stronger effect = lower value
[6] = target: Muscarinic acetylcholine receptor M4 (Homo sapiens) (UniProt P08173); assay: compounds altering M4/GIRK thallium flux, either direction, primary screen, M4 allosteric agonist project, cell-based, HEK293 M4/GIRK, BTC-AM (AID 625;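 active = fluorescence slope after compound addition differing from the mean of all tested samples at 99.7% confidence, mostly higher but some lower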;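 also: thallium influx through GIRK channels coupled to M4 in HEK293 cells with BTC-AM dye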); settings: at 10 µM, actives lie on both sides
Summary of the method: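 Material: M4/GIRK1/GIRK2 stable HEK293 cell line. Medium: pH 7.3 thallium assay buffer. Dosing: single compound concentration, 10 µM final. Schedule: 1 h dye loading, 2 min kinetic read. Measured by: kinetic fluorescence with BTC-AM dye. Read-out: post-addition slope, 15–24 s, of baseline-normalized fluorescence. Benchmarks: carbachol and DMSO controls.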

[7] = inhibitors of Sendai virus-induced IRF3 signaling, primary screen, TLR/RLR signaling modifier project, cell-based, Sendai virus stimulus, luciferase, 10K MLSCN set (AID 602276;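 active = inhibition at or above 50% at 10 µM; inactive = inhibition below 50%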;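 also: firefly luciferase from ISG56 promoter only with Renilla not read in this screen; 0% = Sendai virus plus DMSO and 100% = medium plus DMSO without virus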); settings: HEK293 RL24 IRF3 luciferase reporter, at 10 µM, stronger effect = higher value
[8] = inhibitors of poly I:C-induced TLR3 signaling, primary screen, cell-based, poly I:C stimulus, luciferase, 10K MLSCN set (AID 602277;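 active = inhibition of the reporter signal at or above 50%; inactive = inhibition below 50%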); settings: HEK293-TLR3 RL24 IRF3 luciferase reporter, at 10 µM, stronger effect = higher value

Muscarinic acetylcholine receptor M4 (Homo sapiens), sequence (P08173 whole entry, looked up): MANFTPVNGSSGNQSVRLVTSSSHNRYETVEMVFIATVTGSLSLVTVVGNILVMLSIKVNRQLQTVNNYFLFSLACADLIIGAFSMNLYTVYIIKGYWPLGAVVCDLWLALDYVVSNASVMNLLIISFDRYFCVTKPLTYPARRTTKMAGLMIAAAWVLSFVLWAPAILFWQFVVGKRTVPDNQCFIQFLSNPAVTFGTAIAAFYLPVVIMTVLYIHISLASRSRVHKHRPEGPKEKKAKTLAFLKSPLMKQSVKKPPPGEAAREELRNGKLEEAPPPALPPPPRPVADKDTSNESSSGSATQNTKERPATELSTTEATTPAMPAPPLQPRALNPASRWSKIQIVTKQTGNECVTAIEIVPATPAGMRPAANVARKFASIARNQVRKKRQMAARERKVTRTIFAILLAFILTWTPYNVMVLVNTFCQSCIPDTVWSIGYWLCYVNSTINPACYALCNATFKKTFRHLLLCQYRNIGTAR
Voltage-gated potassium channel subunit beta-2 (Rattus norvegicus), sequence (P62483 whole entry, looked up): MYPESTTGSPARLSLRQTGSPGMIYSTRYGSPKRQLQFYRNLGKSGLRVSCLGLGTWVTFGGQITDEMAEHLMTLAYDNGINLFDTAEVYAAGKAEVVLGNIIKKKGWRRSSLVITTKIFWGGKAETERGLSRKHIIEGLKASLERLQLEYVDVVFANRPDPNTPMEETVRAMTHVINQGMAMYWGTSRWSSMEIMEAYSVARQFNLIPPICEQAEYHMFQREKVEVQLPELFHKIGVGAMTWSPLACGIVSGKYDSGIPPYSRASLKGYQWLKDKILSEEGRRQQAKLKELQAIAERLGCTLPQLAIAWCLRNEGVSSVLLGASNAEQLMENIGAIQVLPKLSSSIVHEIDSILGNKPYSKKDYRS

SMILES | cell count [1] | inhibition [1] | inhibition of aggregation [2] | nuclei count [2] | inhibition [3] | nuclei count [3] | fluorescence slope [4] | NADPH fluorescence slope [5] | fluorescence slope [6] | inhibition [7] | inhibition [8]
COCCCn1c(SCC(=O)N2CCc3ccccc32)nnc1-c1ccoc1C | 238 | -3.2% (inactive) | 2.7% (inactive) | 56.1% | 42.5% (inactive) | 56.1% | -0.548 (inactive) | -5.6e-05 (inactive) | 0.00429 (inactive) | 20.2% (inactive) | 19.6% (inactive)
O=C(CN1C(=O)NC2(CCCCCC2)C1=O)N1CCC(Cc2ccccc2)CC1 | 444 | 2.9% (inactive) | -3.9% (inactive) | 99.8% | -38.1% (inactive) | 104% | -0.366 (inactive) | 2.2e-05 (inactive) | 0.00581 (inactive) | 0.617% (inactive) | 15.9% (inactive)
Cc1cc(C)c(Cn2c(=O)n(CCCC(=O)NCc3ccco3)c(=O)c3ccccc32)c(C)c1 | 744 | -4.2% (inactive) | 5.8% (inactive) | 100% | -64.2% (inactive) | 112% | -0.578 (inactive) | -2.4e-05 (inactive) | 0.00693 (inactive) | 14.8% (inactive) | 17.8% (inactive)
CCn1cc(C(=O)N2CCCC2)c(=O)c2cc(S(=O)(=O)N3CCOCC3)ccc21 | 542 | -1% (inactive) | -13.1% (inactive) | 100% | 14.8% (inactive) | 113% | -0.427 (inactive) | -7.4e-05 (inactive) | 0.00706 (inactive) | 1.49% (inactive) | 12.8% (inactive)
O=C(O)CCc1ccc(-c2ccccc2)n1CC(=O)O | 355 | 2.4% (inactive) | -3.7% (inactive) | 112% | -36.5% (inactive) | 114% | -0.564 (inactive) | -7.8e-05 (inactive) | 0.00623 (inactive) | -9.35% (inactive) | -25.1% (inactive)
CS(=O)(=O)Nc1ccc(C(=O)NCc2ccco2)cc1 | 499 | -0.3% (inactive) | 16.6% (inactive) | 60% | 11.9% (inactive) | 105% | -0.571 (inactive) | 1.2e-06 (inactive) | 0.00586 (inactive) | 5.42% (inactive) | 16.9% (inactive)
COc1cccc(N2CCN(c3c4c(nc5ncnn35)CCC4)CC2)c1 | 468 | 17.4% (inactive) | -4.1% (inactive) | 102% | 2.7% (inactive) | 109% | -0.558 (inactive) | -5.9e-05 (inactive) | 0.00591 (inactive) | 0.933% (inactive) | -39.1% (inactive)
O=c1c2c(nc3nc(COc4ccccc4)[nH]n13)CCC2 | 305 | 5.6% (inactive) | 19.9% (inactive) | 100% | -89.8% (inactive) | 102% | -0.539 (inactive) | -9.7e-06 (inactive) | 0.00436 (inactive) | 15.2% (inactive) | 18% (inactive)
Cc1ccc(S(=O)(=O)N2CCCC2)cc1S(=O)(=O)N1CCCC1 | 698 | -9% (inactive) | -7.5% (inactive) | 111% | 10.3% (inactive) | 116% | -0.609 (inactive) | -1.2e-05 (inactive) | 0.00607 (inactive) | 13.4% (inactive) | 12.9% (inactive)
CN(CC(=O)N1CCN(C2CCCCC2)CC1)S(=O)(=O)c1cccc2nsnc12 | 367 | 0.8% (inactive) | -4.6% (inactive) | 102% | 36% (inactive) | 94.6% | -0.379 (inactive) | 8e-05 (inactive) | 0.00544 (inactive) | 13% (inactive) | 28.3% (inactive)
COc1cccc(-c2noc(CCC(=O)NC3CCCCC3)n2)c1 | 433 | -12.7% (inactive) | -6.8% (inactive) | 112% | -39.4% (inactive) | 108% | -0.461 (inactive) | -4.1e-05 (inactive) | 0.00539 (inactive) | 11% (inactive) | 15.2% (inactive)
CC(C)(C)C1=C[C@@H](CO)C[C@@H](CO)C1 | 734 | -3.5% (inactive) | -19.6% (inactive) | 103% | -25.8% (inactive) | 138% | -0.391 (inactive) | -0.000123 (inactive) | 0.00843 (inactive) | 10.7% (inactive) | 23.8% (inactive)
C=C(C)Cn1c(SCC)nc2ccccc2c1=O | 399 | -5% (inactive) | 13.5% (inactive) | 98.7% | -26.7% (inactive) | 94.5% | -0.454 (inactive) | -0.000357 (inactive) | 0.0055 (inactive) | 9.69% (inactive) | 22.7% (inactive)
CCOC(=O)C1CCN(C(=O)c2ccc(OC)cc2OC)CC1 | 676 | -5.3% (inactive) | 0.1% (inactive) | 97.6% | 43.5% (inactive) | 86.8% | -0.566 (inactive) | 5.6e-06 (inactive) | 0.00429 (inactive) | 20% (inactive) | 20.5% (inactive)
